Measured values from ChEMBL document CHEMBL1134785, “Synthesis and biological evaluation of prostaglandin-F alkylphosphinic acid derivatives as bone anabolic agents for the treatment of osteoporosis” (J Med Chem, 2001).

Experiments:
Rattus norvegicus [1] = test: Marrow area (mm) measured Histomorphometrically after a dose of 300 ug/kg in tibial diaphysis; format: functional
Method in brief: (§1)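 Six-month-old rats, bilaterally ovariectomized, 6-8 per group, on natural chow. After 60 days they received once-daily subcutaneous dosing for 60 days at 0.01–3.0 mg/kg. Vehicle was acetate-buffered saline with methylcellulose and polyoxyethylenesorbitan monooleate. Labels were xylenol orange 90 mg/kg before treatment and calcein 10 mg/kg 14 and 4 days before sacrifice. Tibial histomorphometry was read under fluorescent light, with ANOVA/LSD versus vehicle.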

Rattus norvegicus [2] = test: Derived trabecular no […]measured using micro Computed Tomography(CT) after a dose of 30 ug/kg in Vertebral Bone; format: functional, Trabecula
Method in brief: (§2)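 Micro-CT of the fifth lumbar vertebra, measuring cancellous bone volume and architecture. Rats were 6 months old, OVX 60 days before treatment, then dosed daily for 60 days. Test-agent doses were 10–3000 µg/kg, given as a once-daily subcutaneous injection; 6 mg/kg/day was given to the positive-control group. Groups were compared with vehicle by ANOVA plus LSD test.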

Rattus norvegicus [3] = test: Directly measured thickness(um) using micro Computed Tomography(CT) after a dose of 3000 ug/kg in Vertebral Bone; format: functional; method in brief: as §2
Rattus norvegicus [4] = test: Derived trabecular thickness (um) measured using micro Computed Tomography(CT) after a dose of 30 ug/kg in Vertebral Bone; format: functional, Trabecula; method in brief: as §2
Rattus norvegicus [5] = test: Bone Volume /Tissue Volume (%)measured Histomorphometrically after a dose of 1000 ug/kg in proximal tibial metaphysis; format: functional; conditions: at 1000 µg/kg
Rattus norvegicus [6] = test: Mineral apposition rate ([…])bone measured Histomorphometrically after a dose of 100 ug/kg in proximal tibial metaphysis; format: functional
Method in brief: (§3)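 Ovariectomized six-month-old rats, 6-8 per group, were dosed subcutaneously once daily at 0.01–3.0 mg/kg for 60 days, starting 60 days after surgery. Vehicle was acetate-buffered saline, methylcellulose and polyoxyethylenesorbitan monooleate. Labels were xylenol orange 90 mg/kg pretreatment and calcein 10 mg/kg at 14 and 4 days before necropsy. Histomorphometry covered the proximal tibial metaphysis, 1–4 mm distal to the growth plate–metaphyseal junction. ANOVA/LSD versus vehicle.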

[7] = biological target: T1, Prostaglandin D2 receptor (Homo sapiens, UniProt Q13258); test: In vitro binding at DP human prostaglandin receptor using [3H]- PGD-2 as radioligand
T1 sequence (Q13258 whole entry): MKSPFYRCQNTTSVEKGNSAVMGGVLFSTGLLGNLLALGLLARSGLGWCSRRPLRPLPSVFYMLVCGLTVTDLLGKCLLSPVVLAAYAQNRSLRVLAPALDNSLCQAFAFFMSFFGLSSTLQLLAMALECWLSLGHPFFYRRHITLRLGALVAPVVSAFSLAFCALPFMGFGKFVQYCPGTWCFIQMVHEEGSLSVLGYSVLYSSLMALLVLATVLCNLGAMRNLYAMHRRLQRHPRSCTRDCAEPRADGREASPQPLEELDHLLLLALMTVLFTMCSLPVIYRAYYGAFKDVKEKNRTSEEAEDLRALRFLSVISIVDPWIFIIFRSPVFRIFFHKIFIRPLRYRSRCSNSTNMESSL
Method in brief: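 hDP stably expressed in HEK-293 cells, collected 4-5 days after seeding. Membranes made by lysis and 100000g spin, then taken up at 1 mg protein/mL in TME buffer at pH 7.4. Competition binding used 5 nM [3H]PGD2, read by filtration and scintillation counting.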

Rattus norvegicus [8] = test: Endosteal mineralizing surface Histomorphometrically after a dose of 3000 ug/kg in tibial diaphysis; format: functional; method in brief: as §1
Rattus norvegicus [9] = test: Trabecular no (mm)measured Histomorphometrically after a dose of 1000 ug/kg in proximal tibial metaphysis; format: functional, Trabecula
Method in brief: (§4)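 Six-month-old rats were ovariectomized, and 60 days later daily subcutaneous dosing began for 60 days, with vehicle of acetate-buffered saline, methylcellulose and polysorbate. Xylenol orange (90 mg/kg) labelled bone pre-treatment and calcein (10 mg/kg) 14 and 4 days pre-sacrifice. Histomorphometry covered the proximal tibial metaphysis 1-4 mm distal to the growth plate-metaphyseal junction. Groups were 6-8 rats, compared by ANOVA/LSD vs vehicle.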

Rattus norvegicus [10] = test: Mineralizing surface/bone surface(%) measured Histomorphometrically after a dose of 10 ug/kg in proximal tibial metaphysis; format: functional; method in brief: as §3
Rattus norvegicus [11] = test: Bone Volume /Tissue Volume (%)measured using micro Computed Tomography(CT) after a dose of 3000 ug/kg in Vertebral Bone; format: functional; conditions: at 3000 µg/kg
Rattus norvegicus [12] = test: Bone formation rate/bone volume (%/year) bone measured histomorphometrically after a dose of 100 ug/kg in proximal tibial metaphysis; format: functional; conditions: at 100 µg/kg
Rattus norvegicus [13] = test: Trabecular no (mm)measured Histomorphometrically after a dose of 100 ug/kg in proximal tibial metaphysis; format: functional, Trabecula; method in brief: as §4
Rattus norvegicus [14] = test: Trabecular no (mm)measured Histomorphometrically after a dose of 3000 ug/kg in proximal tibial metaphysis; format: functional, Trabecula; method in brief: as §4
Rattus norvegicus [15] = test: Trabecular no (mm)measured Histomorphometrically after a dose of 30 ug/kg in proximal tibial metaphysis; format: functional, Trabecula; method in brief: as §4
Rattus norvegicus [16] = test: Trabecular thickness […] measured Histomorphometrically after a dose of 1000 ug/kg in proximal tibial metaphysis; format: functional, Trabecula; method in brief: as §4
Rattus norvegicus [17] = test: connectivity density (mm-3) using micro Computed Tomography(CT) after a does of 30 ug/kg in Vertebral Bone; format: functional
Method in brief: (§5)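 Rats were ovariectomized at 6 months of age and, after 60 days, dosed subcutaneously once daily for 60 days, with vehicle of acetate-buffered saline, methylcellulose and polysorbate. At necropsy the fifth lumbar vertebra was scanned by micro-CT to obtain cancellous architecture. Groups were 6-8 rats; results were compared to vehicle by ANOVA with least significant difference test.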

Rattus norvegicus [18] = test: Endosteal mineralizing surface Histomorphometrically after a dose of 10 ug/kg in tibial diaphysis; format: functional; method in brief: as §1
Rattus norvegicus [19] = test: Mineral apposition rate ([…])bone measured Histomorphometrically after a dose of 30 ug/kg in tibial diaphysis; format: functional; method in brief: as §1
Rattus norvegicus [20] = test: connectivity density using micro Computed Tomography(CT) after a dose of 100 ug/kg in Vertebral Bone; format: functional; method in brief: as §5
Rattus norvegicus [21] = test: Trabecular thickness […] measured Histomorphometrically after a dose of 30 ug/kg in proximal tibial metaphysis; format: functional, Trabecula; method in brief: as §4
[22] = biological target: Prostaglandin E2 receptor EP2 subtype (Homo sapiens, UniProt P43116); test: In vitro binding at EP2 human prostaglandin receptor
Method in brief: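 Receptors stably expressed in CHO cells, collected 4-5 days after seeding. Membranes made by lysis (Tris, EDTA, protease inhibitors) and 100000g pellet, then resuspended at 1 mg protein/mL in TME. Radioligands at 5 nM: [3H]PGE2 for EP2/EP3/EP4, [3H]Iloprost for IP, [3H]SQ-29548 for TP. Competition binding with filtration and counting.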

Rattus norvegicus [23] = test: Endosteal eroded surface(%) measured Histomorphometrically after a dose of 100 ug/kg in tibial diaphysis; format: functional
Method in brief: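 Tibial histomorphometry in 6-month-old rats, OVX 60 days before treatment, then daily injection for 60 days. Vehicle was acetate-buffered saline with methylcellulose and polyoxyethylenesorbitan monooleate. Rats received xylenol orange 90 mg/kg before treatment and calcein 10 mg/kg at 14 and 4 days pre-sacrifice. Rats were killed by cardiac puncture under ketamine/xylazine. Groups were compared with vehicle by ANOVA plus LSD test.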

Rattus norvegicus [24] = test: Mineral apposition rate ([…])bone Histomorphometrically after a dose of 30 ug/kg in proximal tibial metaphysis; format: functional; method in brief: as §3
Rattus norvegicus [25] = test: Marrow area (mm) measured Histomorphometrically after a dose of 3000 ug/kg in tibial diaphysis; format: functional; method in brief: as §1

Prostaglandin E2 receptor EP2 subtype, sequence (P43116 whole entry): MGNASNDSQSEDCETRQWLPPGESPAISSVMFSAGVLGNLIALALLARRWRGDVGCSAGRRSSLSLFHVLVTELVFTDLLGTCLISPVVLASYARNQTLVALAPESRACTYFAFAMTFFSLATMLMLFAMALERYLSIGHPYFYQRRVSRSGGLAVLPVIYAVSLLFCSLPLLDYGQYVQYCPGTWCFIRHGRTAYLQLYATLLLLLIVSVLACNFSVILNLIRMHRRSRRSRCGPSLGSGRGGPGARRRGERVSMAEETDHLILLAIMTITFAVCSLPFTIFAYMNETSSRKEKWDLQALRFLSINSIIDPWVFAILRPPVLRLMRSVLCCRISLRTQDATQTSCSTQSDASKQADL

CP(=O)(O)CCC/C=C\C[C@@H]1[C@@H](/C=C/[C@@H](O)COc2ccccc2)[C@H](O)C[C@@H]1O
Marrow area (Rattus norvegicus [1]): 0.89 mm | Derived trabecular number (Rattus norvegicus [2]): 4.44 mm-1 | Directly measured thickness (Rattus norvegicus [3]): 134 µm | Derived trabecular thickness (Rattus norvegicus [4]): 77.8 µm | Activity (Rattus norvegicus [5]): 9.43% | Mineral apposition rate (Rattus norvegicus [6]): 0.87 µm/day | IC50 [7]: > 10 µM | Endosteal mineralizing surface (Rattus norvegicus [8]): 29.4% | Trabecular no. (Rattus norvegicus [9]): 1.64 1/mm | Activity (Rattus norvegicus [10]): 28.37% | Activity (Rattus norvegicus [11]): 39.48% | Activity (Rattus norvegicus [12]): 320.16% | Trabecular no. (Rattus norvegicus [13]): 1.28 1/mm | Trabecular no. (Rattus norvegicus [14]): 1.51 1/mm | Trabecular no. (Rattus norvegicus [15]): 0.87 1/mm | Trabecular thickness (Rattus norvegicus [16]): 56.7 µm | Connectivity density (Rattus norvegicus [17]): 59.2 mm**-3 | Endosteal mineralizing surface (Rattus norvegicus [18]): 46.62% | Mineral apposition rate (Rattus norvegicus [19]): 0.88 µm/day | Connectivity density (Rattus norvegicus [20]): 68.1 mm**-3 | Trabecular thickness (Rattus norvegicus [21]): 41.2 µm | IC50 [22]: > 10 µM | Endosteal eroded surface (Rattus norvegicus [23]): 2.3% | Mineral apposition rate (Rattus norvegicus [24]): 1.09 µm/day | Marrow area (Rattus norvegicus [25]): 0.74 mm
